Tests used:
Leishmania tropica [1] = assay: The compound was tested for growth inhibition against DNM-R150 (Leishmania tropica) parasites, at a concentration of 30 uM.; assay type: functional
Method in brief: (§1)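 Multidrug-resistant L. tropica DNM-R150 line, kept under continuous 150 µM daunomycin and overexpressing a Pgp-like transporter. Parasites were grown at 28 °C in modified RPMI 1640 with 20% heat-inactivated fetal bovine serum and tested for growth sensitivity to the sesquiterpene.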

[2] = The compound was tested for binding activity against nucleotide-binding domain 2, with quenching at 50 uM
Method in brief: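 Recombinant Leishmania Pgp-like transporter NBD2, expressed in E. coli M15 [pREP4] and affinity-purified, at 0.2–0.5 µM final in pH 8.5 potassium phosphate buffer with 1 M NaCl, glycerol, HECAMEG and 10 mM imidazole, 25 °C. Sesquiterpene in DMSO (≤2% final) titrated in. Intrinsic fluorescence read at 300–350 nm emission (288 nm excitation), corrected for inner-filter and dilution. Quenching at 50 µM was read graphically from the curve.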

Leishmania tropica [3] = assay: The compound was tested for growth inhibition against DNM-R150 (Leishmania tropica) parasites, at a concentration of 15 uM.; assay type: functional; method in brief: as §1
Leishmania tropica [4] = assay: The compound was tested for growth inhibition against Wild type parasites, at a concentration of 15 uM.; assay type: functional
Method in brief: (§2)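 Wild-type L. tropica LRC clone, obtained by agar plating. Cultured at 28 °C in modified RPMI 1640 with 20% heat-inactivated fetal bovine serum. Growth sensitivity to the sesquiterpene was assessed.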

Leishmania tropica [5] = assay: The compound was tested for growth inhibition against Wild type parasites, at a concentration of 30 uM.; assay type: functional; method in brief: as §2
Leishmania tropica [6] = assay: The compound was tested for growth inhibition against Wild type parasites, at a concentration of 15 uM; assay type: functional; method in brief: as §2
Leishmania tropica [7] = assay: The compound was tested for growth inhibition against Wild type parasites, at a concentration of 30 uM; assay type: functional; method in brief: as §2
Leishmania tropica [8] = assay: The compound was tested for growth inhibition against DNM-R150 (Leishmania tropica) parasites, at a concentration of 15 uM; assay type: functional; method in brief: as §1
Leishmania tropica [9] = assay: The compound was tested for growth inhibition against DNM-R150 (Leishmania tropica) parasites, at a concentration of 30 uM; assay type: functional; method in brief: as §1

| SMILES | Growth inhibition (Leishmania tropica [1]) [%] | Quenching [2] [%] | Growth inhibition (Leishmania tropica [3]) [%] | Growth inhibition (Leishmania tropica [4]) [%] | Growth inhibition (Leishmania tropica [5]) [%] | Growth inhibition (Leishmania tropica [6]) [%] | Growth inhibition (Leishmania tropica [7]) [%] | Growth inhibition (Leishmania tropica [8]) [%] | Growth inhibition (Leishmania tropica [9]) [%] |
| --- | --- | --- | --- | --- | --- | --- | --- | --- | --- |
| CCC(C)C(=O)OC[C@]12[C@H](OC(=O)c3ccccc3)[C@@H](OC(C)=O)[C@@H]3[C@@H](O)[C@]1(OC3(C)C)[C@@](C)(O)C[C@H](OC(C)=O)[C@@H]2OC(C)=O (some centres undefined) | 91.7 | 30.8 | 26.8 | 7.5 | 11.1 | – | – | – | – |
| CCC(C)C(=O)OC[C@]12[C@H](OC(=O)c3ccccc3)[C@@H](OC(=O)C(C)CC)[C@@H]3[C@@H](O)[C@]1(OC3(C)C)[C@@](C)(O)C[C@H](O)[C@@H]2OC(C)=O (some centres undefined) | – | 27.5 | – | – | – | 5.3 | 4 | 83.1 | 92.6 |
| CCC(C)C(=O)OC[C@]12[C@@H](OC(=O)c3ccccc3)[C@H](OC(=O)c3cccnc3)[C@@H]3[C@@H](OC(C)=O)[C@]1(OC3(C)C)[C@@](C)(O)C[C@H](OC(C)=O)[C@@H]2OC(C)=O (some centres undefined) | 82.5 | 31.8 | 32.3 | 7.5 | 6.2 | – | – | – | – |
| CCC(C)C(=O)OC[C@]12[C@H](OC(=O)c3ccccc3)[C@@H](OC(C)=O)[C@@H]3[C@@H](OC(C)=O)[C@]1(OC3(C)C)[C@@](C)(O)C[C@H](OC(C)=O)[C@@H]2OC(C)=O (some centres undefined) | 86.1 | 22.8 | 40.9 | 4.9 | 9.5 | – | – | – | – |
| CCC(C)C(=O)OC[C@]12[C@H](OC(=O)c3ccccc3)[C@@H](OC(C)=O)[C@@H]3[C@@H](OC(C)=O)[C@]1(OC3(C)C)[C@@](C)(O)C[C@H](O)[C@@H]2OC(=O)c1ccccc1 (some centres undefined) | – | – | – | – | – | 25.5 | 62.9 | 77.8 | 95.4 |
| CC(=O)OC[C@@]12[C@@H](OC(C)=O)CC[C@](C)(O)[C@]13OC(C)(C)[C@H]([C@H](OC(C)=O)[C@H]2OC(=O)c1ccccc1)[C@H]3OC(C)=O | 49.8 | 27 | 16.3 | 13.5 | 16.9 | – | – | – | – |
| CCC(C)C(=O)OC[C@]12[C@H](OC(=O)c3ccccc3)[C@@H](OC(C)=O)[C@@H]3[C@@H](O)[C@]1(OC3(C)C)[C@@](C)(O)C[C@H](OC(=O)c1cccnc1)[C@@H]2O (some centres undefined) | – | 31.1 | – | – | – | 9.3 | 8.4 | 20.8 | 88.3 |
| CCC(C)C(=O)OC[C@]12[C@H](OC(=O)c3ccccc3)[C@@H](OC(C)=O)[C@@H]3[C@@H](O)[C@]1(OC3(C)C)[C@@](C)(O)C[C@H](O)[C@@H]2OC(=O)c1ccccc1 (some centres undefined) | – | 31.4 | – | – | – | 9.8 | 30 | 90.5 | 96 |
| CCC(C)C(=O)OC[C@@]12[C@@H](OC(C)=O)CC[C@](C)(O)[C@]13OC(C)(C)[C@H]([C@@H](OC(=O)c1cccnc1)[C@@H]2OC(=O)c1ccccc1)[C@H]3OC(C)=O (some centres undefined) | – | 34.3 | – | – | – | 6.9 | 13.8 | 92.9 | 96.1 |

Source: ChEMBL document CHEMBL1132450, “New natural sesquiterpenes as modulators of daunomycin resistance in a multidrug-resistant Leishmania tropica line” (1999)
